# From PMC10905627 (Oncogene, 2018)
# Where two headings read alike, the source gives them in different places. Peptide text beside a SMILES is read from it. * marks the point of attachment. Cbz = O=C(OCc1ccccc1)*; CH2F = FC*
# Key:
# [1] = Metabolic stability in mouse liver microsomes; type: in vitro ADME
# [2] = tested on: H1299 lung cancer cells; test: Cell viability; type: cell-based, human; conditions: for cell death, JL5 compared with DMH2: H1299, 2.5 μM, 3 days; for effect on JL5-induced cell death: H1299, pretreated 1 h, then JL5 3 days
# [3] = LCMS of stored solid sample; type: physicochemical; conditions: stored as a solid in a desiccator for 4 months
# [4] = cited from earlier work
# [5] = molecular target: T1, ALK2/ACVR1 (Homo sapiens, UniProt Q04771); conditions: read-out: IC50 ALK2/ACVR1; previously reported; cited from earlier work
# T1 sequence (Q04771 21-509): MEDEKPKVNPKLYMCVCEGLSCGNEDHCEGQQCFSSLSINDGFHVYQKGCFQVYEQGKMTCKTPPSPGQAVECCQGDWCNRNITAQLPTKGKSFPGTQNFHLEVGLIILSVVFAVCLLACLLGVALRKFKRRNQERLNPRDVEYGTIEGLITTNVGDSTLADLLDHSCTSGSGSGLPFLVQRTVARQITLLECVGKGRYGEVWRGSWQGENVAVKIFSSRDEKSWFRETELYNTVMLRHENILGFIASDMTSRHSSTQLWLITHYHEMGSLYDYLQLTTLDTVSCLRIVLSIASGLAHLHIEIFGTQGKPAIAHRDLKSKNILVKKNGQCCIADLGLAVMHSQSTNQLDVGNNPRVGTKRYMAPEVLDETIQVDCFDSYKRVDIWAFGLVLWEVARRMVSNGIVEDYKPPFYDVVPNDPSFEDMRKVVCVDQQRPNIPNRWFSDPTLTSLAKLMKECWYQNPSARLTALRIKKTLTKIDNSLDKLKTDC
# [6] = molecular target: T2, ALK3/BMPR1A (Homo sapiens, UniProt P36894); conditions: read-out: IC50 ALK3/BMPR1A; previously reported; cited from earlier work
# T2 sequence (P36894 24-532): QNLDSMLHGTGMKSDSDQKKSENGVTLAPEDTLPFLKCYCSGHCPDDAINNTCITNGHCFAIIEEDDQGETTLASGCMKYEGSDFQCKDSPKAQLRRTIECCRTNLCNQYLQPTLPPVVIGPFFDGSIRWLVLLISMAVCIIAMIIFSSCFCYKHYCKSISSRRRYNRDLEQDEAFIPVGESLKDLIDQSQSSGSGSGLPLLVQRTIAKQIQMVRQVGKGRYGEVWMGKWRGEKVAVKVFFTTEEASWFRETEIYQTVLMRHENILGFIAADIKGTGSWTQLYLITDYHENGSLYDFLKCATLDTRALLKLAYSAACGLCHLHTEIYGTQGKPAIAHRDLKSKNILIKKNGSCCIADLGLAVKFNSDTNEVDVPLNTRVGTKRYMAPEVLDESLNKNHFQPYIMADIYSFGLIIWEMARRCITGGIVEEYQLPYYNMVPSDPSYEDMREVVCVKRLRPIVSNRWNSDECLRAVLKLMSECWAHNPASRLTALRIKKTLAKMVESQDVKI
# [7] = molecular target: T3, ALK6/BMPR1B (Homo sapiens, UniProt O00238); conditions: read-out: IC50 ALK6/BMPR1B; previously reported; cited from earlier work
# T3 sequence (O00238 14-502): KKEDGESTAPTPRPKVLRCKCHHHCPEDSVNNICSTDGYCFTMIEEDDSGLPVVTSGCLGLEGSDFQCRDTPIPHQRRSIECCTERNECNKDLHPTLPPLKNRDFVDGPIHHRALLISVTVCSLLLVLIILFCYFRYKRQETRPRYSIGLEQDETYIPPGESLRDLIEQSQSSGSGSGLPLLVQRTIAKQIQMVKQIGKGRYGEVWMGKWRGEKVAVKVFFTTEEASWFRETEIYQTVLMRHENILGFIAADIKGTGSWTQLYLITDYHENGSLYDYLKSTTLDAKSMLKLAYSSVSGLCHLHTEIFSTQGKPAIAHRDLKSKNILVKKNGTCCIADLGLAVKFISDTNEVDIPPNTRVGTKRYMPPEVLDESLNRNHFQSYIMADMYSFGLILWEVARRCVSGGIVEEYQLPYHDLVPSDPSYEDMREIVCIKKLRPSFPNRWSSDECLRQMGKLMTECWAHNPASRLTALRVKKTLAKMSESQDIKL
# [8] = molecular target: T4, BMPR2 (Homo sapiens, UniProt Q13873); conditions: read-out: IC50 BMPR2; previously reported; cited from earlier work
# T4 sequence (Q13873 27-1038): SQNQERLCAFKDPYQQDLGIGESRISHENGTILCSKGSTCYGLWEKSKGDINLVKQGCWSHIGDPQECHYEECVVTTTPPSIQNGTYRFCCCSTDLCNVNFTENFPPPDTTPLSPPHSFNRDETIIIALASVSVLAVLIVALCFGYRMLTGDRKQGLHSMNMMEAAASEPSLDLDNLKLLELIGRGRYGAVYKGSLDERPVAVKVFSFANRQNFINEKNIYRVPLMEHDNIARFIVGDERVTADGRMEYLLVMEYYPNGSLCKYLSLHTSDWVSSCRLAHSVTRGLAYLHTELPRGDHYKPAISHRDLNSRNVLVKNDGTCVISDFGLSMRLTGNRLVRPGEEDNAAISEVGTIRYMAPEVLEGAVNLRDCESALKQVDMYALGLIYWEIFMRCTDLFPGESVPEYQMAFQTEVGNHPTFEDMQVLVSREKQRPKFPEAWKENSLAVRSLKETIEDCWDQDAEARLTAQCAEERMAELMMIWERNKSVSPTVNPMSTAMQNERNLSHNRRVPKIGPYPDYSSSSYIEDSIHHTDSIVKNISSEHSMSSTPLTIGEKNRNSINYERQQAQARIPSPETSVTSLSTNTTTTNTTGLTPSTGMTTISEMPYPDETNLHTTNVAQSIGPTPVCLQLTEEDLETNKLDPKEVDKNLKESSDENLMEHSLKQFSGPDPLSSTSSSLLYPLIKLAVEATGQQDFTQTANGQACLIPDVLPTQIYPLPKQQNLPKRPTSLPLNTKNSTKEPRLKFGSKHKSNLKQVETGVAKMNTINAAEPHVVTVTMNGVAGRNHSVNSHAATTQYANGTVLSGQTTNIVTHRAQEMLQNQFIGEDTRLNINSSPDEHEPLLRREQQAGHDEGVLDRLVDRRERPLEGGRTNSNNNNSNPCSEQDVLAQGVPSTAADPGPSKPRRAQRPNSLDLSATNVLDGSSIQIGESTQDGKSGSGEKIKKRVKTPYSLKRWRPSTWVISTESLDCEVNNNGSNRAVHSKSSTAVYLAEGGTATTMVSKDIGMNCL
# [9] = tested on: Id1, TAK1, XIAP in H1299 tumors; conditions: similar doses; cited from earlier work
# [10] = Pharmacokinetics in BALB/c mice; type: in vivo, mouse
# [11] = molecular target: T1, ALK2/ACVR1; test: IC50 kinase assay ALK2; type: biochemical; conditions: ATP 10 μM
# [12] = molecular target: T2, ALK3/BMPR1A; test: IC50 kinase assay ALK3; type: biochemical; conditions: ATP 10 μM
# [13] = molecular target: T3, ALK6/BMPR1B; test: IC50 kinase assay ALK6; type: biochemical; conditions: ATP 10 μM
# [14] = molecular target: T4, BMPR2; test: IC50 kinase assay BMPR2; type: biochemical
# [15] = Toxicity studies in NSG mice; type: in vivo
# [16] = tested on: Id1 promoter; test: Id1-luciferase reporter assay in H1299 cells; type: cell-based, human; conditions: H1299 cells stably expressing reporter, 48 h
# Procedure, shortened: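 H1299 cells stably carrying an Id-1 promoter–luciferase reporter were exposed to test compound for 48 h. Cells were then lysed and luminescence read on a luminometer. The experiment was run twice.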
# [17] = tested on: A549 cells; test: Cell growth A549; type: cell-based, human; conditions: A549, activating K-Ras mutation
# Procedure, shortened: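 A549 cells grown in DMEM with 5% FBS, seeded in six-well plates and exposed to test compound from the following day for the set time. Live and dead cells were counted on a Vi-CELL analyser by trypan blue exclusion, 500 cells per sample.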
# [18] = tested on: H1299 cells; test: Annexin V / 7-AAD staining; type: cell-based, human; conditions: H1299, 2.5 μM, 48 h, vs DMSO
# Procedure, shortened: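 H1299 cells in six-well plates exposed to DMSO or test compound at 2.5 μM for 48 h. They were then stained with labeled Annexin V and 7-AAD per kit instructions and analysed by flow cytometry. 7-AAD-positive, Annexin V-negative cells counted as necrotic. Experiments run at least 3 times.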
# [19] = tested on: H1299 cells; test: TUNEL assay; type: cell-based, human; conditions: H1299, 24 h
# [20] = tested on: caspase-3, PARP in H1299 cells; test: Western blot of activated caspase-3 and PARP; type: cell-based, human; conditions: H1299, 3 days
# Procedure, shortened: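 H1299 cells treated with test compound, and total protein quantified by BCA. Lysates separated by SDS-PAGE onto nitrocellulose and blocked at least 2 h. Probed overnight at 4 °C with rabbit monoclonal anti-activated caspase-3 and anti-PARP, with actin or GAPDH as loading control. Secondary antibody 1 h at room temperature, then enhanced chemiluminescence detection.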
# [21] = tested on: H1299 tumors; test: H1299 tumor xenografts in NSG mice without immune cells; type: in vivo, mouse
# [22] = tested on: H1299 tumors; test: H1299 tumor xenografts in humanized NSG mice; type: in vivo, mouse
# [23] = tested on: Id1, TAK1, XIAP in H1299 tumors; test: Western blot of BMP downstream targets in H1299 tumor xenografts; type: in vivo, mouse; conditions: NSG mice, 4 days
# Procedure, shortened: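 Xenografts made by intradermal flank injection of 2 million H1299 cells into NSG mice. At about 4 mm × 4 mm, mice received test compound at 3 or 10 mg/kg twice daily, or DMSO, for four days. Tumor protein (BCA-quantified) run on SDS-PAGE and blotted to nitrocellulose. Probed with anti-Id1, anti-pTAK1 and anti-XIAP (primary overnight at 4 °C), then ECL detection.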
# [24] = molecular target: T5, ALK5/TGFβR1 (Homo sapiens, UniProt P36897); conditions: read-out: IC50 ALK5/TGFβR1; ATP 10 μM
# T5 sequence (P36897 34-503): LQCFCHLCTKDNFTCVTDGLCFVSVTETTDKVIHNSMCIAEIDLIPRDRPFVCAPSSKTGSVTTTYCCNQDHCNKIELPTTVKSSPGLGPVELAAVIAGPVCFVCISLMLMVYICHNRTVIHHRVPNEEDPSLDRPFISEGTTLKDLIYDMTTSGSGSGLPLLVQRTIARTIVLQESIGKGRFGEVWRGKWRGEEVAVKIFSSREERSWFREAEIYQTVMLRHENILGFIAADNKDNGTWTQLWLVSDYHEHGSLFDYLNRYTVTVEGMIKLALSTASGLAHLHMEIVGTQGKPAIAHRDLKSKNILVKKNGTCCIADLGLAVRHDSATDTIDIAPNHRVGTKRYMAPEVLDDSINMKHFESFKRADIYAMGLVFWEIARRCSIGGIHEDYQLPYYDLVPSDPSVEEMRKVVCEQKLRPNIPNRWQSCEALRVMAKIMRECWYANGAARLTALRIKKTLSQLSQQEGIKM
# [25] = NSG mice, IP 3 mg/kg, 10 mg/kg twice daily for 4 days
# [26] = treatment day 21, IHC image analysis
compound,measurement,setting,value
c1ccc2c(-c3cnn4cc(-c5ccc(OCCN6CCOCC6)cc5)cnc34)ccnc2c1 [DMH2],ClearanceINT,[1],250 mL/min/kg
same,"cell death, JL5 compared with DMH2",[2],same amount of cell death
same,chemical stability on storage (LCMS),[3],revealed a phenolic byproduct due to morpholine side-chain hydrolysis
same,AUCinf,[4]; i.v.,487 ng·h/mL
same,AUClast,[4]; i.v.,485 ng·h/mL
same,CL,[4]; i.v.,68 mL/min/kg
same,T1/2,[4]; i.v.,57 min
same,Vss,[4]; i.v.,0.95 L/kg
same,AUCinf,[4]; p.o.,729 ng·h/mL
same,AUClast,[4]; p.o.,707 ng·h/mL
same,C0/Cmax,[4]; p.o.,684 ng/mL
same,half-life,[4]; stated in discussion,60 min
same,IC50,[5],23 nM
same,IC50,[6],92 nM
same,IC50,[7],43 nM
same,IC50,[8],7950 nM
same,"downregulation of Id1, pTAK1, XIAP in tumor xenografts",[9],"did not downregulate Id1, pTAK1, or XIAP"
c1ccc2c(-c3cnn4cc(-c5ccc(OCCN6CCCCC6)cc5)cnc34)ccnc2c1 [JL5],ClearanceINT,[1],129 mL/min/kg
same,intrinsic clearance lower than that of DMH2,[1],48%
same,AUCinf,"[10]; i.v., 2 mg/kg",381 ng·h/mL
same,AUClast,"[10]; i.v., 2 mg/kg",349 ng·h/mL
same,C0/Cmax,"[10]; i.v., 2 mg/kg",568 ng/mL
same,CL,"[10]; i.v., 2 mg/kg",194 mL/min/kg
same,T1/2,"[10]; i.v., 2 mg/kg",34.2 min
same,Vss,"[10]; i.v., 2 mg/kg",8.78 L/kg
same,AUCinf,[10]; p.o.,"1,645 hr×ng/mL"
same,AUClast,[10]; p.o.,"1,605 hr×ng/mL"
same,C0/Cmax,[10]; p.o.,"1,282 ng/mL"
same,IC50 ALK2/ACVR1,[11],single digit nanomolar
same,IC50,[11]; read-out: IC50 ALK2/ACVR1,1 nM
same,IC50 ALK3/BMPR1A,[12],single digit nanomolar
same,IC50,[12]; read-out: IC50 ALK3/BMPR1A,< 5 nM
same,IC50 ALK6/BMPR1B,[13],single digit nanomolar
same,IC50,[13]; read-out: IC50 ALK6/BMPR1B,2 nM
same,IC50,"[14]; read-out: IC50 BMPR2, ATP 10 μM",8510 nM
same,IC50,[14]; read-out: IC50 for the BMP type II receptor BMPR2,~8000 nM
same,"signs of toxicity (anorexia, lethargy, loss of weight)","[15]; 21-day studies, 10 mg/kg intraperitoneal twice daily",no signs of toxicity
same,blood chemistry screen vs DMSO,[15]; [25],no significant difference
same,"histological examination of livers, lungs, kidneys",[15]; [25],did not reveal any evidence of toxicity
same,"systemic toxicity (loss of appetite, anorexia, lethargy)",[15]; [25],no evidence of systemic toxicity
same,expression of the Id1-luciferase reporter,[16],dose-related decrease
same,"cell death, JL5 compared with DMH2",[2],same amount of cell death
same,dead and live cells vs DMSO control,"[2]; H1299, 7 days",majority of the H1299 cells treated with JL5 were dead
same,growth of A549 cells,[17],suppressed growth
same,"percentage of cells in late apoptosis / necrosis (Annexin V, 7-AAD)",[18],significant increase in the percentage of cells in late stages of apoptosis as well as necrosis
same,DNA double-stranded breaks (TUNEL),[19],induces DNA double-stranded breaks
same,activation of caspase-3 and cleavage of PARP,[20],induced the activation of caspase-3 and cleavage of PARP
same,regression in tumor size,"[21]; 10 mg/mL, from treatment day 5 to day 14",~ 35%
same,"tumor cell death or proliferation (H&E, Ki67)",[21]; after 21 days of treatment,No significant differences
same,size and weight of tumors vs vehicle control,"[22]; 10 mg/kg twice daily, 13 days",significant difference in the size and weight
same,regression in tumor size,"[22]; 10 mg/kg twice daily, from treatment day 7 to day 12",~ 35%
same,necrotic cells compared to control tumors,"[22]; 13 days, H&E image analysis",twice the number of necrotic cells
same,cell death by H&E staining,[22]; 21 days,no noteworthy histomorphological differences
same,proliferation of tumor cells (Ki67),[22]; 21 days,significant reduction in proliferation
same,increase in CD3+ cells within tumor vs DMSO control,[22]; [26],67%
same,increase in CD4+ cells within tumor vs DMSO control,[22]; [26],80%
same,expression of Id1 in tumors,[23]; 3 mg/mL,feedback increase in the expression of Id1
same,"protein expression of Id1, TAK1, XIAP in tumors",[23]; 10 mg/kg,decreased protein expression of Id1 and TAK1 but not XIAP
same,IC50,[24],440 nM
COC(=O)C[C@H](NC(=O)[C@H](C)NC(=O)[C@@H](NC(=O)OCc1ccccc1)C(C)C)C(=O)CF [Z-VAD-FMK] (Cbz-Val-Ala-Asp(OMe)-CH2F),effect on JL5-induced cell death,[2],partially inhibited
CN1C(=O)C(Cc2c[nH]c3ccccc23)NC1=S (stereo not shown) [necrostatin-1],effect on JL5-induced cell death,[2],had no effect
